Data as given in ChEMBL document CHEMBL3228038 (J Med Chem, 1979).
Activity calls are given as the source filed them. No cut-off for these calls is given here.

Legend:
Mus musculus [1] = experiment: Inhibition of morphine-induced analgesia in Swiss Webster mouse assessed as change in morphine ED50 at 2.4 nmol, icv after 2 hrs by tail flick test; type: functional, organism-based
Mus musculus [2] = experiment: Analgesic activity in Swiss Webster mouse at 4 nmol, icv after 10 to 120 mins by tail flick test; type: functional, organism-based
In short: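 Male Swiss Webster mice, 20-25 g. Compound given icv in 4 µL saline (working solution from ethanol/0.05 N HCl stock, evaporated under nitrogen). Agonist activity read by modified D'Amour-Smith tail-flick at intervals out to 2 h post-injection. Saline icv controls given in the same volume.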

Mus musculus [3] = experiment: Toxicity in Swiss Webster mouse assessed as lethargic behavior at 4 nmol, icv; type: organism-based; conditions: in vivo, icv_or_intrathecal
In short: (§1)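 Male Swiss Webster mice, 20-25 g, observed after icv injection in 4 µL saline. Recorded: lethality and preceding tonic convulsions within 1.5 h, lethargy, startle reflex to hand clap, locomotor activity, and tail-flick latency.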

Mus musculus [4] = experiment: Toxicity in icv dosed Swiss Webster mouse assessed as change in tail flick latency; type: organism-based; conditions: in vivo, icv_or_intrathecal; in short: as §1
Mus musculus [5] = experiment: Toxicity in icv dosed Swiss Webster mouse assessed as suppression of startle reflex to loud and abrupt auditory stimulus; type: organism-based; conditions: in vivo, icv_or_intrathecal; in short: as §1
Mus musculus [6] = experiment: Toxicity in icv dosed Swiss Webster mouse assessed as decrease in locomotor activity; type: organism-based; conditions: in vivo, icv_or_intrathecal; in short: as §1
Mus musculus [7] = experiment: Effect on development of dependence to morphine in Swiss Webster mouse assessed as increase in naloxone ED50 for eliciting withdrawal jumping at 0.24 nmol, icv after 72 hrs relative to control; type: functional, organism-based
In short: (§2)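 Male Swiss Webster mice, 20-25 g. Given icv injection (4 µL saline vehicle) immediately after sc implantation of a 50 mg morphine or placebo pellet. At 24 and 72 h, naloxone given sc (10 mL/kg saline) and ED50 taken for precipitated withdrawal jumping (Way method). Groups of 4-5 mice per ED50.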

Mus musculus [8] = experiment: Effect on development of dependence to morphine in Swiss Webster mouse assessed as increase in naloxone ED50 for eliciting withdrawal jumping at 0.24 nmol, icv after 24 hrs relative to control; type: functional, organism-based; in short: as §2
Mus musculus [9] = experiment: Toxicity in icv dosed Swiss Webster mouse assessed as lethargic behavior; type: organism-based; conditions: in vivo, icv_or_intrathecal; in short: as §1
Mus musculus [10] = experiment: Toxicity in Swiss Webster mouse assessed as mortality at 2.4 nmol, icv; type: organism-based; conditions: in vivo, icv_or_intrathecal; in short: as §1
Mus musculus [11] = experiment: Toxicity in Swiss Webster mouse assessed as lethality at 4.8 nmol, icv after 1.5 hrs; type: organism-based; conditions: in vivo, icv_or_intrathecal; in short: as §1
Mus musculus [12] = experiment: Toxicity in Swiss Webster mouse assessed as tonic convulsions at 4.8 nmol, icv; type: organism-based; conditions: in vivo, icv_or_intrathecal; in short: as §1

Compound	inhibition (Mus musculus [1])	Activity (Mus musculus [2])	Activity (Mus musculus [3])	Activity (Mus musculus [4])	Activity (Mus musculus [5])	Activity (Mus musculus [6])	Activity (Mus musculus [7])	Activity (Mus musculus [8])	Activity (Mus musculus [9])	Activity (Mus musculus [10])	Activity (Mus musculus [11])	Activity (Mus musculus [12])
O=C(O)CCCc1ccc(N(CCCl)CCCl)cc1 [CHLORAMBUCIL]	inactive	inactive	Toxic	Non-toxic	Non-toxic	Toxic	–	–	–	–	–	–
O=C1CC[C@@]2(O)[C@H]3Cc4ccc(O)c5c4[C@@]2(CCN3CC2CC2)[C@H]1O5	inactive	–	–	–	–	–	inactive	inactive	–	–	–	–
Oc1ccc2c3c1O[C@H]1[C@H](N(CCCl)CCCl)CC[C@@]4(O)[C@@H](C2)N(CC2CC2)CC[C@]314	–	–	–	Non-toxic	Non-toxic	Toxic	–	–	Toxic	Toxic	Toxic	Toxic
